Here are results for 15 compounds from ChEMBL document CHEMBL1143660, “Structure-activity relationship studies of a series of novel delta-lactam-based histone deacetylase inhibitors” (J Med Chem, 2007).

Assay [1] relates to RAW264.7. The assay is described as follows: Inhibition of LPS-stimulated TNFalpha production in RAW264.7 cells after 24 hrs by ELISA. The note with it: Mus musculus, RAW264.7, 24 h. The assay is classed as functional, cell-based.
The next assay addresses Histone deacetylase. The assay is described as follows: Inhibition of HDAC in HeLa cells by fluorescent activity assay. The assay is classed as cell-based, Homo sapiens. The note with it: for pIC50: read-out: IC50.
For assay [2], the system named is RAW264.7. The assay is described as follows: Inhibition of LPS-stimulated NO production in RAW264.7 cells after 24 hrs […]. The conditions noted are these: Mus musculus, RAW264.7, 24 h. Type of assay: functional, cell-based. In short, it runs like this:
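RAW264.7 murine macrophages stimulated with LPS and treated with inhibitor at 0.1 to 10 µM; suppression of NO production measured and IC50 calculated; values are means of at least three experiments.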

In a further assay the test system is NCI-H23. As to the kind of experiment: Growth inhibition of NCI-H23 cells by SRB assay. The assay is classed as functional. The conditions noted are these: Homo sapiens. In general terms: In SRB staining, fixed cells bind dye roughly in proportion to their protein.
Assay [3] has as its system MDA-MB-231. As to the kind of experiment: Growth inhibition of human MDA-MB-231 cells by SRB assay. Type of assay: functional.
For another assay, the system named is PC-3. The assay is described as follows: Growth inhibition of PC3 cells by SRB assay. The assay is classed as functional. The note with it: Homo sapiens.
For another assay, the system named is ACHN. The assay is described as follows: Growth inhibition of ACHN cells by SRB assay. Type of assay: functional. The conditions noted are these: Homo sapiens.
The subject of another assay is HCT-15. The assay is described as follows: Growth inhibition of HCT15 cells by SRB assay. Type of assay: functional, Homo sapiens.
For assay [4], the system named is MDA-MB-231. The assay is described as follows: Inhibition of tumor growth in MDA-MB-231 cells xenografted BALA/c nude mouse at 30 mg/kg, ip. The assay is classed as functional, Homo sapiens. The note with it: MDA-MB-231, ip, route intraperitoneal.
For a further assay, the system named is LOX IMVI. As to the kind of experiment: Growth inhibition of LOX-IMVI cells by SRB assay. Type of assay: functional. The conditions noted are these: Homo sapiens.

pIC50: −log10 of the molar value. Activity calls are given as the source filed them. The rule behind the calls is not given here.

As usually defined, the pIC50 is the IC50 on a negative log10 scale, so that one unit is a factor of ten. Usually IC50 stands for the concentration that inhibits the measured activity by half. A high value points to weaker potency in that assay. One may read the GI50 as the concentration at which growth is held to half of that of the control. Lower therefore signals more potent growth inhibition. As a reminder, the inhibition in vivo is how much of the control response was suppressed. Lower therefore signals a response near the control.

`O=C(CCCC1=CCCN(CCCc2ccccc2)C1=O)NO`: the results for the negative-log IC50 (pIC50) in the assay with RAW264.7 [1] and in the assay on RAW264.7 [2] were under 5.00 and 5.18, respectively. Besides, at Histone deacetylase, the 50% inhibitory concentration (IC50) is 3.21 µM.

Take `O=C(CCC1=CCCN(CCCCc2ccccc2)C1=O)NO`: the values for the pIC50 in the assay with RAW264.7 [1] and with RAW264.7 [2] were 5.89 and 5.74, respectively. This compound displayed an IC50 at Histone deacetylase of 0.13 µM. For the same compound, the GI50 with NCI-H23 came out at 5.14 µM; in the assay with MDA-MB-231 [3] (Homo sapiens, MDA-MB-231), 1.5 µM; in the assay on PC-3, 1.32 µM; with ACHN, 2.5 µM; in the assay with HCT-15 (Homo sapiens, HCT-15), 5.37 µM. In the assay on MDA-MB-231 [4], the inhibition in vivo at 30 mg/kg stood at 51%.

Turning to `C=CCN1CCC=C(CCC(=O)NO)C1=O`, the values for the negative logarithm of the IC50 (pIC50) with RAW264.7 [1], on Histone deacetylase and in the assay on RAW264.7 [2] were 4.96, 5.37 and under 5.00, respectively.

Regarding `O=C(CCCC1=CCCN(CCc2ccccc2)C1=O)NO`, the negative logarithm of the IC50 (pIC50) in the assay on RAW264.7 [1] and with RAW264.7 [2] was under 5.00 in each case. At Histone deacetylase, this compound had an IC50 of over 10 µM.

Take `O=C(CCC1=CCCN(CCc2ccccc2)C1=O)NO`: the negative-log IC50 (pIC50) was 5.72 with RAW264.7 [1], 6.46 at Histone deacetylase and 5.37 with RAW264.7 [2]. The GI50 with MDA-MB-231 [3] (Homo sapiens, MDA-MB-231) is 1.62 µM; in the assay on PC-3 it was 8.58 µM; in the assay on ACHN it was 7.76 µM; in the assay on LOX IMVI, 5.84 µM; in the assay on HCT-15 (Homo sapiens, HCT-15), 8.16 µM.

With `O=C(CC1=CCCN(CCCCc2ccccc2)C1=O)NO`, the pIC50 in the assay on RAW264.7 [1] and with RAW264.7 [2] was under 5.00 in each case. Further, the IC50 on Histone deacetylase was over 10 µM.

Turning to `O=C(CCC1=CCCN(Cc2ccccc2)C1=O)NO`, the pIC50 is 5.48 in the assay with RAW264.7 [1], 6.17 at Histone deacetylase and 5.51 in the assay on RAW264.7 [2]. The compound also gave a 50% growth inhibitory concentration (GI50) with MDA-MB-231 [3] (Homo sapiens, MDA-MB-231) of 4.26 µM. Also, the result in the assay on HCT-15 (Homo sapiens) was inactive.

For `O=C(CC1=CCCN(CCCc2ccccc2)C1=O)NO`, the negative-log IC50 (pIC50) in the assay with RAW264.7 [1] and in the assay on RAW264.7 [2] was under 5.00 each time. This compound also gave a 50% inhibitory concentration (IC50) against Histone deacetylase of over 10 µM.

Regarding `O=C(CCCCCCC(=O)Nc1ccccc1)NO` [VORINOSTAT], the GI50 with MDA-MB-231 [3] worked out at 0.66 µM; in the assay with HCT-15 it was 0.82 µM.

For `O=C(CC1=CCCN(CCc2ccccc2)C1=O)NO`, the negative-log IC50 (pIC50) in the assay with RAW264.7 [1] and with RAW264.7 [2] was under 5.00 each time. For the same compound, the IC50 against Histone deacetylase is over 10 µM.

Take `COc1ccc(CN2CCC=C(CCC(=O)NO)C2=O)c(OC)c1`: the pIC50 is 5.30 with RAW264.7 [1], 6.30 at Histone deacetylase and 5.28 in the assay with RAW264.7 [2]. Besides, the concentration for 50% growth inhibition (GI50) with MDA-MB-231 [3] (Homo sapiens, MDA-MB-231) was 2.67 µM; in the assay with PC-3, 4.55 µM; with ACHN, 9.58 µM; in the assay on LOX IMVI, 6.63 µM; in the assay on HCT-15 (Homo sapiens, HCT-15) it was 7.98 µM.

For `O=C(CC1=CCCN(Cc2ccccc2)C1=O)NO`, the pIC50 in the assay on RAW264.7 [1] and with RAW264.7 [2] was under 5.00 throughout. The compound also displayed a concentration for half-maximal inhibition (IC50) at Histone deacetylase of over 10 µM.

As to `O=C(CCC1=CCCN(CCCc2ccccc2)C1=O)NO`, the negative-log IC50 (pIC50) is 5.96 in the assay on RAW264.7 [1] and 5.57 with RAW264.7 [2]. Besides, the IC50 at Histone deacetylase was found to be 0.27 µM. Further, the 50% growth inhibitory concentration (GI50) stood at 3.79 µM in the assay with NCI-H23; 0.5 µM with MDA-MB-231 [3] (Homo sapiens, MDA-MB-231); 5.04 µM in the assay on PC-3; 1.17 µM in the assay with ACHN; 3.34 µM in the assay on LOX IMVI; 4.99 µM in the assay on HCT-15 (Homo sapiens, HCT-15).

As for `CN1CCC=C(CCC(=O)NO)C1=O`, the negative-log IC50 (pIC50) in the assay on RAW264.7 [1] and in the assay on RAW264.7 [2] was under 5.00 throughout. The concentration for half-maximal inhibition (IC50) on Histone deacetylase was over 10 µM.

On to `O=C(CCCC1=CCCN(CCCCc2ccccc2)C1=O)NO`, for which the pIC50 was under 5.00 in the assay on RAW264.7 [1] and 5.17 with RAW264.7 [2]. On Histone deacetylase, this compound displayed a 50% inhibitory concentration (IC50) of over 10 µM.
